From ChEMBL document CHEMBL3046177, “Plant growth inhibitory activity of p-hydroxyacetophenones and tremetones from Chilean endemic Baccharis species and some analogous: a comparative study” (J Agric Food Chem, 2002)
Activity calls are given as the source filed them. No cut-off for these calls is given here.

Legend:
Physalis ixocarpa [1] = experiment: Phytotoxicity against Physalis ixocarpa assessed as inhibition of seed respiration during germination after 24 hr; assay type: functional, organism-based
How it was run: (§1)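 Oxygen uptake of germinating seeds measured polarographically with a Clark-type electrode at 25 °C in a nonilluminated cell over 5 and 10 min, at several compound concentrations. Expressed as percent of control (100%). Three experiments; RI50 from Probit analysis.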

Lolium multiflorum [2] = experiment: Phytotoxicity against Lolium multiflorum (Italian ryegrass) assessed as inhibition of seed germination at 500 uM after 48 hr; assay type: functional
How it was run: (§2)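 Seeds of uniform size on Whatman No.1 filter paper in 85 mm Petri dishes, wetted with 8 or 10 mL deionized water or test solution (MeOH < 1%); controls got matching water/methanol. Sealed, incubated at 28 °C in the dark, scored at 48 h intervals; germination = 1 mm radicle extrusion. Three replicates.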

Trifolium pratense [3] = experiment: Increase of shoot development during seeding stage in Trifolium pratense (red clover) at 200 uM after 120 hr; assay type: functional, organism-based
How it was run: (§3)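 Petri-dish seedling assay on filter paper wetted with test solution (MeOH < 1%), 28 °C in the dark. Coleoptile/hypocotyl and root lengths of all germinated seeds measured after 120 h, then plants dried to constant weight at 40 °C. Three replicates; 50% inhibitory concentrations by Probit analysis of percent inhibition versus concentration.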

Physalis ixocarpa [4] = experiment: Increase of shoot development during seeding stage in Physalis ixocarpa up to 50 uM after 120 hr; assay type: functional, organism-based; how it was run: as §3
Trifolium pratense [5] = experiment: Increase of root development during seeding stage in Trifolium pratense (red clover) at 50 to 300 uM after 120 hr; assay type: functional, organism-based; how it was run: as §3
Lactuca sativa [6] = experiment: Increase of root development during seeding stage in Lactuca sativa (lettuce) at 50 to 300 uM after 120 hr; assay type: functional, organism-based; how it was run: as §3
Trifolium pratense [7] = experiment: Phytotoxicity against Trifolium pratense (red clover) assessed as inhibition of root development during seeding stage after 120 hr; assay type: functional, organism-based; how it was run: as §3
Trifolium pratense [8] = experiment: Phytotoxicity against Trifolium pratense (red clover) assessed as inhibition of shoot development during seeding stage after 120 hr; assay type: functional, organism-based; how it was run: as §3
Physalis ixocarpa [9] = experiment: Phytotoxicity against Physalis ixocarpa assessed as inhibition of root development during seeding stage after 120 hr; assay type: functional, organism-based; how it was run: as §3
Physalis ixocarpa [10] = experiment: Phytotoxicity against Physalis ixocarpa assessed as inhibition of shoot development during seeding stage after 120 hr; assay type: functional, organism-based; how it was run: as §3
Lactuca sativa [11] = experiment: Phytotoxicity against Lactuca sativa (lettuce) assessed as inhibition of root development during seeding stage after 120 hr; assay type: functional, organism-based; how it was run: as §3
Lactuca sativa [12] = experiment: Phytotoxicity against Lactuca sativa (lettuce) assessed as inhibition of shoot development during seeding stage after 120 hr; assay type: functional, organism-based; how it was run: as §3
Lolium multiflorum [13] = experiment: Phytotoxicity against Lolium multiflorum (Italian ryegrass) assessed as inhibition of root development during seeding stage after 120 hr; assay type: functional, organism-based; how it was run: as §3
Lolium multiflorum [14] = experiment: Phytotoxicity against Lolium multiflorum (Italian ryegrass) assessed as inhibition of shoot development during seeding stage after 120 hr; assay type: functional, organism-based; how it was run: as §3
Trifolium pratense [15] = experiment: Phytotoxicity against Trifolium pratense (red clover) assessed as inhibition of seed germination after 48 hr; assay type: functional; how it was run: as §2
Lolium multiflorum [16] = experiment: Phytotoxicity against Lolium multiflorum (Italian ryegrass) assessed as inhibition of seed respiration during germination at 300 to 500 uM after 24 hr; assay type: functional, organism-based; how it was run: as §1
Lolium multiflorum [17] = experiment: Increase of seed respiration during germination in Lolium multiflorum (Italian ryegrass)at 30 uM; assay type: functional, organism-based; how it was run: as §1
Trifolium pratense [18] = experiment: Phytotoxicity against Trifolium pratense (red clover) assessed as inhibition of seed respiration during germination after 24 hr; assay type: functional, organism-based; how it was run: as §1
Lactuca sativa [19] = experiment: Phytotoxicity against Lactuca sativa (lettuce) assessed as inhibition of seed respiration during germination after 24 hr; assay type: functional, organism-based; how it was run: as §1
Lolium multiflorum [20] = experiment: Phytotoxicity against Lolium multiflorum (Italian ryegrass) assessed as inhibition of seed respiration during germination after 24 hr; assay type: functional, organism-based; how it was run: as §1
Physalis ixocarpa [21] = experiment: Phytotoxicity against Physalis ixocarpa assessed as inhibition of seed germination after 48 hr; assay type: functional; how it was run: as §2
Lactuca sativa [22] = experiment: Phytotoxicity against Lactuca sativa (lettuce) assessed as inhibition of seed germination after 48 hr; assay type: functional; how it was run: as §2
Lolium multiflorum [23] = experiment: Phytotoxicity against Lolium multiflorum (Italian ryegrass) assessed as inhibition of seed germination after 48 hr; assay type: functional; how it was run: as §2
[24] = test system: Lolium multiflorum (ryegrass); experiment: Phytotoxicity against Lolium multiflorum (ryegrass) assessed as inhibition of seed germination at 500 uM after 48 hr
[25] = Antioxidant activity assessed as inhibition of bleaching of water soluble crocin measured every 5 min by spectrophotometric analysis; assay type: functional
How it was run: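 Aqueous mixture of 10 µM crocin, 1 mM t-BuOOH and 0.5 M t-BuOH with serial dilutions of test compound, placed under UV254 light; crocin bleaching (absorbance decrease) and fluorescence emission at 440 and 470 nm followed every 5 min. Three experiments, mean ± SEM.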

Spinacia oleracea [26] = experiment: Inhibition of ATP synthesis in Spinacia oleracea (spinach) chloroplasts; assay type: functional
How it was run: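 Spinach thylakoids in 100 mM sorbitol, 5 mM MgCl2, 10 mM KCl, 1 mM Na+-tricine, pH 8, with 50 µM methyl viologen as Hill-reaction electron acceptor. Illuminated at 20 °C through 1% CuSO4 filter. ATP synthesis measured titrimetrically.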

Spinacia oleracea [27] = experiment: Inhibition of H+ uptake in Spinacia oleracea (spinach) chloroplasts; assay type: functional
How it was run: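 Spinach thylakoids (from isolated chloroplasts, in sorbitol/tricine/MgCl2/NaCl buffer, pH 7.8) in 100 mM sorbitol, 5 mM MgCl2, 10 mM KCl, 1 mM Na+-tricine, pH 8, with 50 µM methyl viologen. Illuminated at 20 °C through 1% CuSO4 filter. H+ uptake recorded as pH rise from 8.0 to 8.1 with combination microelectrode on expanded scale.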

CC(=O)c1ccc(O[C@@H]2O[C@H](CO)[C@@H](O)[C@H](O)[C@H]2O)cc1 [PICEIN]
I50 (Physalis ixocarpa [1]): inactive
inhibition at 500 µM (Lolium multiflorum [2]): 30%
Activity (Trifolium pratense [3]): Active
Activity (Physalis ixocarpa [4]): Active
Activity (Trifolium pratense [5]): Active
Activity (Lactuca sativa [6]): Active
I50 (Trifolium pratense [7]): inactive
I50 (Trifolium pratense [8]): inactive
I50 (Physalis ixocarpa [9]): inactive
I50 (Physalis ixocarpa [10]): inactive
I50 (Lactuca sativa [11]): inactive
I50 (Lactuca sativa [12]): inactive
I50 (Lolium multiflorum [13]): inactive
I50 (Lolium multiflorum [14]): inactive
GI50 (Trifolium pratense [15]): inactive
Activity (Lolium multiflorum [16]): Active
Activity (Lolium multiflorum [17]): Active
I50 (Trifolium pratense [18]): inactive
I50 (Lactuca sativa [19]): inactive
I50 (Lolium multiflorum [20]): inactive
GI50 (Physalis ixocarpa [21]): inactive
GI50 (Lactuca sativa [22]): inactive
GI50 (Lolium multiflorum [23]): inactive
inhibition at 500 µM [24]: 30%

C=C(C)[C@H]1Cc2cc(C(C)=O)ccc2O1 [TREMETONE]
I50 (Physalis ixocarpa [1]): inactive
IC50 (Trifolium pratense [7]; read-out: I50): 34.9 µM
IC50 (Trifolium pratense [8]; read-out: I50): 35.5 µM
IC50 (Physalis ixocarpa [9]; read-out: I50): 18.6 µM
IC50 (Physalis ixocarpa [10]; read-out: I50): 7.7 µM
IC50 (Lactuca sativa [11]; read-out: I50): 44.2 µM
IC50 (Lactuca sativa [12]; read-out: I50): 45 µM
IC50 (Lolium multiflorum [13]; read-out: I50): 36.1 µM
IC50 (Lolium multiflorum [14]; read-out: I50): 35 µM
GI50 (Trifolium pratense [15]): 35.5 µM
inhibition [25]: Active
inhibition (Spinacia oleracea [26]): Dose-dependent effect
inhibition (Spinacia oleracea [27]): Dose-dependent effect
IC50 (Spinacia oleracea [27]; read-out: I50): 70.7 µM
I50 (Trifolium pratense [18]): inactive
I50 (Lactuca sativa [19]): inactive
I50 (Lolium multiflorum [20]): inactive
GI50 (Physalis ixocarpa [21]): 31.8 µM
GI50 (Lactuca sativa [22]): 45 µM
GI50 (Lolium multiflorum [23]): 37.5 µM
